# Measurements from ChEMBL document CHEMBL1148762, “Lysosome and HER3 (ErbB3) selective anticancer agent kahalalide F: semisynthetic modifications and antifungal lead-exploration studies” (J Med Chem, 2007).
# Experiments:
# [1] = tested on: Fusarium proliferatum; test: Antimicrobial activity against Fusarium proliferatum at 0.3 uM after 48 hrs by microtiter assay; type: functional
# Outline: (§1)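 96-well microdilution broth assay with conidia (3 × 10^5 conidia/mL, harvested from 7-day PDA cultures and filtered) against F. oxysporum, F. proliferatum and F. solani at 0.3, 3 and 30 µM. Plates were held at 24 ± 1 °C under a 12 h photoperiod. Growth was read at 620 nm at 24, 48 and 72 h and reported as percent inhibition from mean absorbance with standard error.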
# [2] = tested on: Fusarium oxysporum; test: Antimicrobial activity against Fusarium oxysporum at 30 uM after 72 hrs by microtiter assay; type: functional; outline: as §1
# [3] = tested on: Fusarium oxysporum; test: Antimicrobial activity against Fusarium oxysporum at 0.3 uM after 48 hrs by microtiter assay; type: functional; outline: as §1
# [4] = tested on: Fusarium proliferatum; test: Antimicrobial activity against Fusarium proliferatum at 30 uM after 48 hrs by microtiter assay; type: functional; outline: as §1
# [5] = tested on: HCC 2998; test: Cytotoxicity against human HCC2998 cells; type: functional
# Outline: (§2)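 NCI Developmental Therapeutics Program cell panel. GI50 is the concentration that reduces growth of treated cells to half that of untreated controls. TGI is the concentration that completely halts growth.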
# [6] = tested on: COLO 205; test: Cytotoxicity against human COLO205 cells; type: functional; outline: as §2
# [7] = tested on: Candida albicans; test: Antimicrobial activity against Candida albicans ATCC 90028; type: functional, organism-based
# [8] = tested on: Fusarium solani; test: Antimicrobial activity against Fusarium solani at 0.3 uM after 48 hrs by microtiter assay; type: functional; outline: as §1
# [9] = tested on: HT-29; test: Cytotoxicity against human HT29 cells; type: functional; outline: as §2
# [10] = tested on: Fusarium solani; test: Antimicrobial activity against Fusarium solani at 30 uM after 48 hrs by microtiter assay; type: functional; outline: as §1
# [11] = tested on: Fusarium solani; test: Antimicrobial activity against Fusarium solani at 30 uM after 72 hrs by microtiter assay; type: functional; outline: as §1
# [12] = tested on: Fusarium oxysporum; test: Antimicrobial activity against Fusarium oxysporum at 3 uM after 48 hrs by microtiter assay; type: functional; outline: as §1
# [13] = tested on: Fusarium solani; test: Antimicrobial activity against Fusarium solani at 3 uM after 48 hrs by microtiter assay; type: functional; outline: as §1
# [14] = tested on: HCT-15; test: Cytotoxicity against human HCT15 cells; type: functional; outline: as §2
# [15] = tested on: Fusarium proliferatum; test: Antimicrobial activity against Fusarium proliferatum at 3 uM after 72 hrs by microtiter assay; type: functional; outline: as §1
# [16] = tested on: Cryptococcus neoformans; test: Antimicrobial activity against Cryptococcus neoformans ATCC 90113; type: functional, organism-based
# [17] = tested on: KM12; test: Cytotoxicity against human KM12 cells; type: functional; outline: as §2
# [18] = tested on: Fusarium proliferatum; test: Antimicrobial activity against Fusarium proliferatum at 30 uM after 72 hrs by microtiter assay; type: functional; outline: as §1
# [19] = tested on: A549; test: Cytotoxicity against human A549 cells; type: functional; outline: as §2
# [20] = tested on: SNB-75; test: Cytotoxicity against human SNB75 cells; type: functional; outline: as §2
# [21] = tested on: NCI-H322M; test: Cytotoxicity against human NCI-H322M cells; type: functional; outline: as §2
# [22] = tested on: Mycobacterium tuberculosis; test: Antibacterial activity against Mycobacterium tuberculosis H37Rv at 16 ug/mL by micro plate alamar blue assay; type: functional
# Outline: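 M. tuberculosis H37Rv ATCC 27294 grown in BACTEC 12B medium; microplate Alamar blue assay (MABA). Primary screen at a single concentration of 16 µg/mL, read as percent inhibition.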
# [23] = tested on: Fusarium oxysporum; test: Antimicrobial activity against Fusarium oxysporum at 0.3 uM after 72 hrs by microtiter assay; type: functional; outline: as §1
# [24] = tested on: UACC-257; test: Cytotoxicity against human UACC257 cells; type: functional; outline: as §2
# [25] = tested on: Fusarium oxysporum; test: Antimicrobial activity against Fusarium oxysporum at 30 uM after 48 hrs by microtiter assay; type: functional; outline: as §1
# [26] = tested on: Aspergillus fumigatus; test: Antimicrobial activity against Aspergillus fumigatus ATCC 90906; type: functional, organism-based
# [27] = tested on: SK-OV-3; test: Cytotoxicity against human SK-OV3 cells; type: functional; outline: as §2
# [28] = tested on: Hs-578T; test: Cytotoxicity against human HS578T cells; type: functional; outline: as §2
# [29] = tested on: DU-145; test: Cytotoxicity against human DU145 cells; type: functional; outline: as §2
# [30] = tested on: Fusarium proliferatum; test: Antimicrobial activity against Fusarium proliferatum at 3 uM after 48 hrs by microtiter assay; type: functional; outline: as §1
# [31] = tested on: ACHN; test: Cytotoxicity against human ACHN cells; type: functional; outline: as §2
# [32] = tested on: Mycobacterium intracellulare; test: Antimicrobial activity against Mycobacterium intracellular ATCC 23068; type: functional, organism-based
# [33] = tested on: Fusarium solani; test: Antimicrobial activity against Fusarium solani at 0.3 uM after 72 hrs by microtiter assay; type: functional; outline: as §1
# [34] = tested on: Fusarium solani; test: Antimicrobial activity against Fusarium solani at 3 uM after 72 hrs by microtiter assay; type: functional; outline: as §1
# [35] = tested on: Fusarium proliferatum; test: Antimicrobial activity against Fusarium proliferatum at 0.3 uM after 72 hrs by microtiter assay; type: functional; outline: as §1
# [36] = tested on: Fusarium oxysporum; test: Antimicrobial activity against Fusarium oxysporum at 3 uM after 72 hrs by microtiter assay; type: functional; outline: as §1
# [37] = tested on: RPMI-8226; test: Cytotoxicity against human RPMI8226 cells; type: functional; outline: as §2
# [38] = tested on: PC-3; test: Cytotoxicity against human PC3 cells; type: functional; outline: as §2
smiles,measurement,setting,value
C/C=C1\NC(=O)[C@H](Cc2ccccc2)NC(=O)[C@@H](C(C)C)NC(=O)[C@@H]([C@@H](C)CC)NC(=O)[C@H](NC(=O)[C@H](NC(=O)[C@H](CCCNCc2ccncc2)NC(=O)[C@H]2CCCN2C(=O)[C@H](NC(=O)[C@@H](NC(=O)[C@@H](NC(=O)[C@H](NC(=O)CCCC(C)C)C(C)C)[C@@H](C)O)C(C)C)C(C)C)[C@@H](C)CC)[C@@H](C)OC(=O)[C@H](C(C)C)NC1=O,inhibition at 0.3 µM,[1],0%
same,inhibition at 30 µM,[2],91.2%
same,inhibition at 0.3 µM,[3],0%
same,inhibition at 30 µM,[4],99.1%
same,GI50,[5],236 nM
same,TGI,[5],732 nM
same,GI50,[6],618 nM
same,MFC,[7],> 20 µM
same,MIC,[7],> 20 µM
same,inhibition at 0.3 µM,[8],0%
same,GI50,[9],279 nM
same,inhibition at 30 µM,[10],99.2%
same,inhibition at 30 µM,[11],97.5%
same,inhibition at 3 µM,[12],0%
same,inhibition at 3 µM,[13],0%
same,GI50,[14],492 nM
same,TGI,[14],1.56 µM
same,inhibition at 3 µM,[15],0%
same,MFC,[16],5 µM
same,MIC,[16],5 µM
same,GI50,[17],152 nM
same,inhibition at 30 µM,[18],95.3%
same,GI50,[19],189 nM
same,TGI,[19],0.425 µM
same,GI50,[20],1290 nM
same,TGI,[20],2610 nM
same,GI50,[21],131 nM
same,TGI,[21],0.238 µM
same,inhibition at 16 µg/mL,[22],24%
same,inhibition at 0.3 µM,[23],0%
same,GI50,[24],1310 nM
same,TGI,[24],2.43 µM
same,inhibition at 30 µM,[25],98.2%
same,MFC,[26],20 µM
same,MIC,[26],10 µM
same,GI50,[27],374 nM
same,TGI,[27],1.36 µM
same,GI50,[28],162 nM
same,TGI,[28],444 nM
same,GI50,[29],124 nM
same,TGI,[29],266 nM
same,inhibition at 3 µM,[30],0%
same,GI50,[31],1280 nM
same,TGI,[31],2.32 µM
same,MBC,[32],> 20 µM
same,MIC,[32],> 20 µM
same,inhibition at 0.3 µM,[33],0%
same,inhibition at 3 µM,[34],0%
same,inhibition at 0.3 µM,[35],0%
same,inhibition at 3 µM,[36],0%
same,GI50,[37],638 nM
same,TGI,[37],1.89 µM
same,GI50,[38],267 nM
same,TGI,[38],0.973 µM
C/C=C1\NC(=O)[C@H](Cc2ccccc2)NC(=O)[C@@H](C(C)C)NC(=O)[C@@H]([C@@H](C)CC)NC(=O)[C@H](NC(=O)[C@H](NC(=O)[C@H](CCCNCc2ccc(F)cc2)NC(=O)[C@H]2CCCN2C(=O)[C@H](NC(=O)[C@@H](NC(=O)[C@@H](NC(=O)[C@H](NC(=O)CCCC(C)C)C(C)C)[C@@H](C)O)C(C)C)C(C)C)[C@@H](C)CC)[C@@H](C)OC(=O)[C@H](C(C)C)NC1=O,IC50,[7],> 12.6 µM
same,IC50,[16],3.77 µM
same,IC50,[26],> 12.6 µM
same,IC50,[32],> 20 µM
CC(=O)O[C@H]1C(=O)[C@@]2(C)[C@H]([C@H](OC(=O)c3ccccc3)[C@]3(O)C[C@H](OC(=O)[C@H](O)[C@@H](NC(=O)c4ccccc4)c4ccccc4)C(C)=C1C3(C)C)[C@]1(OC(C)=O)CO[C@@H]1C[C@@H]2O [PACLITAXEL],GI50,[5],3 nM
same,TGI,[5],126 nM
same,GI50,[6],3 nM
same,TGI,[6],316 nM
same,GI50,[9],2 nM
same,TGI,[9],251 nM
same,GI50,[14],158 nM
same,TGI,[14],15.8 µM
same,GI50,[17],4 nM
same,TGI,[17],15.8 µM
same,GI50,[19],4 nM
same,TGI,[19],25.1 µM
same,GI50,[20],4 nM
same,TGI,[20],126 nM
same,GI50,[21],13 nM
same,TGI,[21],6.31 µM
same,GI50,[24],40 nM
same,TGI,[24],25.1 µM
same,GI50,[27],8 nM
same,TGI,[27],15.8 µM
same,GI50,[28],3 nM
same,TGI,[28],100 nM
same,GI50,[29],5 nM
same,TGI,[29],794 nM
same,GI50,[31],398 nM
same,TGI,[31],12.6 µM
same,GI50,[37],2 nM
same,TGI,[37],5.01 µM
same,GI50,[38],4 nM
same,TGI,[38],10 µM
